Compound activity deposited in PubChem BioAssay by several laboratories.
Myeloid diff MLP: compounds promoting myeloid differentiation | ER-HoxA9 myeloid progenitors, lysozyme-GFP differentiation, flow cytometry | calls only at 10 µM | actives 1% (n = 360,000);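 active = normalized GFP-positive differentiation at or above the plate's own cutoff, the solvent-only control mean plus 3 SD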;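 also: cells exposed to compound for four days before flow analysis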
CTSL1 counter: counter-screen for PFM18AAP inhibitors: inhibitors of F. hepatica cathepsin L1 | recombinant F. hepatica cathepsin L1, Z-Leu-Arg-MCA fluorescence | inhibition, % at 5.96 µM | actives 0.49% (n = 300,000);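 active = inhibition above the mean of all tested compounds plus 3 SD, set per screening campaign, cut at about 17% in these data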;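 also: 0% = plate median of test compound wells and 100% = 1 µM Z-Phe-Ala-diazomethylketone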
PP5 primary: inhibitors of human protein phosphatase 5 (PP5); P53041; actives 0.18% (n = 320,000); inhibition, % at 6.7 µM; AID 1987; purified PP5c, OMFP substrate fluorescence;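 active = inhibition above the campaign's mean inhibition across all tested compounds plus 3 SD, cut at about 9.5% in these data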;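 also: 0% = DMSO only and 100% = 100 µM cantharidin control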
Target sequence (P53041 whole entry, looked up): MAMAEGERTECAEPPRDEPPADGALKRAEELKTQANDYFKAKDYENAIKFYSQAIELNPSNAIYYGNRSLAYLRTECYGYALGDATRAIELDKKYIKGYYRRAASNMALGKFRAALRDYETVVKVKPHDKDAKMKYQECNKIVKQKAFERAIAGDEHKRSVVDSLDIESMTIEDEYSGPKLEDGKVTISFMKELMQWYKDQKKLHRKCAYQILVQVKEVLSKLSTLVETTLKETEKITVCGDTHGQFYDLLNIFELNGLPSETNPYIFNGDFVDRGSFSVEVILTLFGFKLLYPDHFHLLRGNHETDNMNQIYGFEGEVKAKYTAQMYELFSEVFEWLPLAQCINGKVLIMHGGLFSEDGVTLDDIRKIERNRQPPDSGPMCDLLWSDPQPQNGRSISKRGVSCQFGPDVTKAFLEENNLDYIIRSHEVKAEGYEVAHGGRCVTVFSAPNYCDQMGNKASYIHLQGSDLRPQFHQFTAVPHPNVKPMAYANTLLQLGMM
core dimer inh: HCV core protein dimerization inhibition; AID 1899; actives 0.33% (n = 300,000); TR-FRET GST/Flag-core106 dimerization, 1536-well; inhibition, % at 5 µM;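 active = inhibition above the mean of all tested compounds plus 3 SD, set per screening campaign, cut at about 45% in these data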
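System: GST/Flag-tagged HCV core106 proteins. Incubation: compound-protein-antibody incubation 4 h at 22.5 °C. Technique: HTRF with 340 nm excitation, 617/671 nm emission. Medium: KF-containing HEPES buffer, pH 7.45, DTT, CHAPS, BSA. Read-out: inhibition (%) from 671 over 617 nm ratio. Also added: Eu(K)-anti-GST 90 ng/mL plus XL665-anti-Flag 1 µg/mL.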
PP1 inh: counter-screen for PP5 inhibitors: inhibitors of human PP1-alpha | P62136 | AID 2235 | purified PP1alpha, OMFP fluorescence | actives 0.9% (n = 320,000) | inhibition, % at 6.7 µM;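 active = inhibition above the mean inhibition of all tested compounds plus 3 SD, computed separately for each screening campaign, cut at about 15% in these data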
NadD block: inhibitors of Staphylococcus aureus NadD | AID 602399 | actives 0.78% (n = 360,000) | inhibition, % at 20 µM | purified NadD enzyme, colorimetric absorbance read-out; in the data active = inhibition above about 26%
PP1 inh confirm: confirmation of human PP1 phosphatase inhibitors. actives 52% (n = 1,900). inhibition, % at 6.7 µM. shares compounds with PP1 inh. purified PP1alpha, OMFP substrate fluorescence;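 active = mean PP1 inhibition above a set limit taken from the earlier primary screen, cut at about 15% in these data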
PP5 inh counter: counter-screen for PP1 inhibitors: human PP5 phosphatase inhibition. purified PP5c, OMFP fluorescence. actives 4% (n = 1,900). shares compounds with PP1 inh. inhibition, % at 6.7 µM;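 active = mean PP5 inhibition over triplicate wells above about 9.5% taken from the earlier PP1 screen, limit read from the data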
An asterisk follows results filed as active; i = inactive; ? = inconclusive; . = not tested or not shown; + = active, no number. In the library only some 3.1% were active in any assay of this set; here they are far more common.

SMILES	Myeloid diff MLP	CTSL1 counter	PP5 primary	core dimer inh	PP1 inh	NadD block	PP1 inh confirm	PP5 inh counter
Cc1cc(C)nc(-n2nc(C)c3c(=O)[nH]c(C(F)(F)F)nc32)n1	i	-4.2	2.4	0.8	19.1*	-1.9	-5.7	-5.6
Cc1ccc(N2C(=O)[C@@H]3[C@H](C2=O)C2c4ccccc4C=CN2[C@@H]3C(=O)c2ccco2)cc1 (stereo not given in full)	i	.	.	.	.	14.8	.	.
CC(C)(C)c1ccc(S(=O)(=O)NC(=O)C2(C)CCN2C(=O)Cc2cccs2)cc1 (stereo not given)	i	.	.	.	.	2.3	.	.
Nc1c(Cl)cc(-c2csc(N3CCCC3c3nc4cc(Cl)c(Cl)cc4n3CCCO)n2)cc1Cl (stereo not given)	i	3.1	2.3	-71.3	4.0	14.0	.	.
COc1cc(CCC(=O)OCC(=O)N(CC(C)C)C2CCS(=O)(=O)C2)cc(OC)c1OC (stereo not given)	i	.	.	.	.	-0.8	.	.
COc1ccccc1N(C(=O)c1ccco1)C(C(=O)NC1CCCC1)c1ccncc1 (stereo not given)	i	-1.2	-1.1	-2.0	-1.0	1.0	.	.
C[C@@H](C(=O)Nc1nc(-c2ccccn2)cs1)N1C(=O)C2CCCCC2C1=O (stereo not given in full)	i	4.3	0.9	18.3	8.3	9.7	.	.
CCSc1nc2c(cnn2-c2ccc(C)cc2)c(=O)[nH]1	i	9.6	-10.0	3.4	21.6*	0.8	5.8	-4.3
Cc1ccccc1NC(=O)CSc1nc(=O)n(CCN2CCOCC2)c2c1CCCC2	i	-1.5	1.1	-2.5	0.6	3.3	.	.
O=C(Nc1nn[nH]n1)c1cccc(Oc2ccccc2)c1	i	-0.7	0.6	-1.0	25.7*	5.0	8.2	-3.2
COc1ccc2nc(SCC(N)=O)cc(C)c2c1	i	3.1	-1.0	8.4	-2.9	-5.3	.	.
CC1=C(C(=O)Nc2ccccc2)C(c2ccco2)C(C#N)=C(SCc2ccccc2)N1 (stereo not given)	.	-0.2	3.0	29.2	22.9*	.	0.3	-5.9
CCn1c(CSc2nc3ccccc3s2)nnc1SCC(=O)c1ccc(Cl)cc1	i	2.5	-1.3	-7.2	21.9*	9.1	4.1	0.6
CCCCCC(=O)Cc1cc(O)cc2c1C(=O)Oc1cc(O)c(C(=O)O)c(CCCCC)c1O2	.	0.7	6.7	4.9	28.9*	.	37.5*	3.2
O=C(Nc1nnc([C@H]2C[C@H](O)[C@@H](CO)O2)s1)C(c1ccccc1)c1ccccc1	i	.	.	.	.	-1.6	.	.
CCOc1ccc(C2C(C#N)=C(N)N(N(C)C)C3=C2C(=O)CC(C)(C)C3)cc1 (stereo not given)	i	1.4	2.1	2.6	0.6	-4.2	.	.
COCOCCn1cc(CN2CCS(=O)(=O)N(Cc3ccc(-c4ccc(OC)cc4)cc3)C(C)C2=O)nn1 (stereo not given)	i	.	.	.	.	2.3	.	.
CCOc1cc(C2Nc3cccc4cccc(c34)N2)ccc1O	i	0.3	4.1	-10.3	24.2*	29.5*	1.9	8.4
CC[C@H]1OC(=O)[C@H](C)[C@@H](O[C@H]2C[C@@](C)(OC)[C@@H](O)[C@H](C)O2)[C@H](C)[C@@H](O[C@@H]2O[C@H](C)C[C@H](N(C)C)[C@H]2O)[C@](C)(O)C[C@@H](C)C(=O)[C@H](C)[C@@H](O)[C@]1(C)O	i	5.8	-1.3	2.8	5.7	25.5	.	.
Cc1cc(C)cc(NC(=O)CCCCCN2C(=O)[C@@H]3Cc4ccccc4CN3C2=O)c1	i	-2.3	3.4	11.1	-0.5	0.6	.	.
Cc1ccc2c(c1)c1c3n2CCN(CC#N)C3CCC1 (stereo not given)	i	-3.2	6.0	0.4	-1.8	-5.2	.	.
Cc1cc(C)c2nc(N3C(=O)C(O)=C(C(=O)c4ccco4)C3c3ccc(O)cc3)sc2c1 (stereo not given)	i	.	3.1	.	33.6*	17.5	29.7*	2.1
CC1(C(=O)NS(=O)(=O)c2cccc(OC(F)F)c2)CCN1C(=O)CCc1cccs1 (stereo not given)	i	.	.	.	.	-4.5	.	.
O=C(CSc1nc2nc(-c3cccs3)cc(C(F)(F)F)c2c(=O)[nH]1)Nc1ccc(F)c(F)c1	i	4.0	3.1	5.2	38.8*	22.2	30.2*	1.6
O=C(COC(=O)c1cccc(N2C(=O)C3CC=CCC3C2=O)c1)c1ccccc1 (stereo not given)	i	-14.6	1.7	1.9	3.0	-12.3	.	.
SMILES	Myeloid diff MLP	CTSL1 counter	PP5 primary	core dimer inh	PP1 inh	NadD block	PP1 inh confirm	PP5 inh counter
Cc1ccc(C2C(/C=C3/SC(=S)NC3=O)=C(c3cccs3)Oc3ccccc32)cc1 (stereo not given)	.	3.1	3.2	31.9	31.1*	59.9*	21.7*	-6.2
COCC(=O)N1CCC(Oc2ccc(C(=O)N3CCCCC3COC)cc2)CC1 (stereo not given)	i	-0.4	1.2	-0.7	-1.4	-4.9	.	.
O=C(COc1ccccc1)N1CCN(S(=O)(=O)c2ccc(Br)cc2)CC1	i	-0.7	-0.5	-17.1	21.6*	-1.1	-1.4	-0.5
O=S(=O)(c1ccc(Cl)cc1)N1CCN(Cc2ccc(O)c3ncccc23)CC1	?	0.7	3.3	4.1	17.6*	8.8	24.1*	-1.9
CNC[C@H](Cc1ccccc1)NC[C@@H](Cc1cccc2ccccc12)NCCc1ccc(C)cc1	?	-1.3	6.1	-12.6	20.1*	16.6	-6.1	0.6
O=C1CC(=C(c2ccccc2)c2ccccc2)C(=O)N1CCCCN1CCN(c2cccc(Cl)c2)CC1	i	4.4	4.6	8.9	25.0*	1.6	3.5	-1.9
O=C(NCCC1CCCCN1S(=O)(=O)c1ccc(Cl)cc1)C(=O)NCc1cccnc1 (stereo not given)	i	4.1	2.1	-1.5	52.3*	-4.4	-3.1	-1.1
COc1cc(NC(=O)CSc2nc(C3CC3)nc3ccccc23)cc(OC)c1	i	-0.6	1.4	11.5	19.3*	5.3	18.1*	-3.5
O=CN1N=C(c2ccccc2)CC1c1ccc(Cl)cc1 (stereo not given)	i	1.5	1.0	-16.5	1.6	-4.8	.	.
O=C(OCCN=C1NS(=O)(=O)c2ccccc21)c1ccccc1F	i	-0.3	1.1	5.1	0.8	-7.2	.	.
CCn1cc(C(=O)NCc2ccco2)c(=O)c2cc(S(=O)(=O)N3CCc4ccccc4C3)ccc21	i	7.1	2.8	25.5	19.2*	19.7	17.6*	0.8
O=C(Nc1nc(-c2ccccn2)cs1)Nc1ccc(F)cc1F	?	-1.7	2.1	3.4	38.2*	7.1	41.9*	-1.0
